NPY2 pot ag: potentiators or agonists of human neuropeptide Y receptor Y2 | P49146 | 0.45% of 220,000 active | cells expressing NPY-Y2, potentiator/agonist read-out | AID 1359 | activation, % at 3.6 µM; in the data active = activation above about 27%;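 note: cells stimulated with NPY near EC25 plus isoproterenol at EC100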
Target sequence (P49146 whole entry, looked up): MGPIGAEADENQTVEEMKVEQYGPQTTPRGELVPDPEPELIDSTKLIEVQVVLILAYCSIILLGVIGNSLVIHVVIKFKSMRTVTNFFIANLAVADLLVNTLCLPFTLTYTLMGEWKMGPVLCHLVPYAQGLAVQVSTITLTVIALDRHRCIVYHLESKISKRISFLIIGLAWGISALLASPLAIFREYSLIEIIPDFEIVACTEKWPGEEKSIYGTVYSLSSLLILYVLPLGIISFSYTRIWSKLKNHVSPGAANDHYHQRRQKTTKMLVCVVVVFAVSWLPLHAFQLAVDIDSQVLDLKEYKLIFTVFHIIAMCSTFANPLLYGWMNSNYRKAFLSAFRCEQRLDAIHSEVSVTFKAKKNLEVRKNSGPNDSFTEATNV
NPY-Y1 antag: antagonists of human neuropeptide Y receptor Y1. HEK293-CNG Y1 cells, membrane potential fluorescence; NPY at EC95, then isoproterenol. inhibition, % at 3.6 µM. 1% of 200,000 active. AID 1040;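 active = inhibition above the campaign mean inhibition of all tested compounds plus 3 SD, cut at about 20% in these data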
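Material: HEK293 cells with Y1 receptor plus CNG channel; times: compound incubation 1 h at room temperature, readout 45 min post-stimulation; signal: fluorescence, membrane potential probe; read-out basis: fluorescence ratio normalized to % inhibition between controls; benchmarks: full-block control isoproterenol-only wells, zero-block control NPY plus isoproterenol wells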
NPY-Y1 PAM-ag: human NPY-Y1 potentiation or agonism, primary screen. P25929. NPY-Y1 expressing cells, potentiator/agonist activation. activation, % at 3.6 µM. 0.37% of 220,000 active. AID 1304; in the data active = activation above about 33%, passing the limit was not always enough;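 note: cells stimulated with NPY at EC10 then isoproterenol at EC100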
NPY Y2 blocker: NPY-Y2 (human) receptor antagonism; P49146; NPY-Y2 expressing cells, antagonist mode; inhibition, % at 2.7 µM; 0.99% of 140,000 active
NPY1 antag conf: confirmation of human neuropeptide Y receptor Y1 antagonists; shares compounds with NPY-Y1 antag; HEK293-CNG NPY-Y1, membrane potential fluorescence, cAMP; NPY challenge against isoproterenol-raised cAMP; inhibition, % at 3.6 µM; 21% of 1,200 active; AID 1254; in the data active = inhibition above about 20%
NPY-Y2 antag ct: counter-screen for NPY-Y1 antagonists: human NPY-Y2 antagonism; shares compounds with NPY-Y1 antag; HEK293 NPY-Y2 CNG membrane potential fluorescence; cells given NPY, then isoproterenol; inhibition, % at 3.6 µM; 28% of 1,200 active; AID 1255
Large screens that a line does not name were inactive (follow-up assays come after a bar, where shown). This is a sample that favours compounds with a hit; in the whole collection about 1.8% have one here. Cut-off read from the data, not from the text of the source, unless noted: active = inhibition above about 17%; inactive = the rest.

Cn1c(=NCC(O)COc2ccccc2)sc2ccccc21 (stereo unspecified)	NPY-Y1 antag 22.0 | NPY1 antag conf inactive | NPY-Y2 antag ct inactive
CC1CCN(CCCn2c(SCC(=O)Nc3ccccc3Cl)nc3ccccc3c2=O)CC1	NPY-Y1 antag 31.3 (no result: NPY Y2 blocker) | NPY1 antag conf 24.7 | NPY-Y2 antag ct 23.8
Cc1c(C(c2cc3c(cc2Br)OCO3)c2c(C)n(C)n(-c3ccccc3)c2=O)c(=O)n(-c2ccccc2)n1C	NPY-Y1 antag 29.2 | NPY1 antag conf inactive | NPY-Y2 antag ct inactive
CCOC(=O)c1c(-c2ccccc2)csc1NC(=O)CSc1nc(N)cc(N)n1	none
N#Cc1nc(COc2ccccc2Cl)oc1N1CCCC1	none (no result: NPY Y2 blocker)
COc1ccc(-c2nnc3sc(C4CCCCC4)nn23)cc1OC	NPY-Y1 antag 33 | NPY1 antag conf 24 | NPY-Y2 antag ct 38
COc1ccc(Oc2cn[nH]c2-c2ccc(O)cc2O)cc1	NPY-Y1 antag 61.4 | NPY1 antag conf 40.2 | NPY-Y2 antag ct inactive
CCN(CC)S(=O)(=O)c1ccc(Oc2ccc(S(=O)(=O)N(CC)CC)cc2)cc1	NPY-Y1 antag 31.8 | NPY1 antag conf 20.6 | NPY-Y2 antag ct inactive
CCC(=O)N(CCC(Cc1ccccc1)c1ccc2c(c1)OCO2)Cc1ccccc1F (stereo unspecified)	NPY-Y1 antag 47 | NPY1 antag conf inactive | NPY-Y2 antag ct inactive
Cc1cc2c(=O)n(Cc3ccco3)c(SCC(=O)N3CCCc4ccccc43)nc2s1	NPY-Y1 antag 22 | NPY1 antag conf inactive | NPY-Y2 antag ct inactive
O=C(Cc1ccc(Br)cc1)Nc1cccc(Cl)c1	none (no result: NPY Y2 blocker)
CN1CCN(S(=O)(=O)c2ccc3[nH]c(=O)oc3c2)CC1	none
Cc1ccc(-c2csc3nc4c5ccccc5c(NCCCN(C)C)nn4c(=O)c23)cc1	NPY-Y1 antag 24.2 (no result: NPY Y2 blocker) | NPY1 antag conf 24.0 | NPY-Y2 antag ct 26.2
C#CCn1c(=NC(=O)c2ccc(S(=O)(=O)N3CCCc4ccccc43)cc2)sc2cc(S(N)(=O)=O)ccc21	NPY-Y1 antag 24.2 | NPY1 antag conf inactive | NPY-Y2 antag ct 30.9
COCCN1Cc2cccc(C(=O)Nc3cc(OC)ccc3OC)c2C1=O	NPY-Y1 antag 34.1 | NPY1 antag conf 26.6 | NPY-Y2 antag ct 62.4
Cc1cc(C)cc(NC(=O)N2CCCN(Cc3c(F)cccc3Cl)CC2)c1	none (no result: NPY-Y1 antag, NPY Y2 blocker)
CSCCC(NC(=O)c1ccco1)C(=O)OC(C)C(=O)NC(=O)NC1CCCCC1 (stereo unspecified)	NPY-Y1 antag 25.2 | NPY1 antag conf inactive | NPY-Y2 antag ct inactive
Cc1ccc(/C=C/c2nnc(-c3cccc(C)c3)o2)cc1	none
Cc1cc(C)nc(N2CCCC(CCC(=O)NCc3ccc(F)c(F)c3)C2)n1 (stereo unspecified)	none (no result: NPY Y2 blocker)
Cc1cc2ccccn2c1C(=O)c1ccc(N/N=C/c2ccc(C(=O)O)cc2)c([N+](=O)[O-])c1	none (no result: NPY-Y1 antag, NPY Y2 blocker)
COc1cccc(N=c2oc3cc(O)ccc3cc2C(=O)NCC2CCCO2)c1 (stereo unspecified)	none (no result: NPY Y2 blocker)
CC1CCN(c2nnc(-c3ccccc3)c3ccccc23)CC1	none (no result: NPY Y2 blocker)
COC(=O)c1ccc(CC(=O)c2ccc(O)cc2O)o1	none
Cc1ccc(C(=O)c2cc([N+](=O)[O-])ccc2N2CCOCC2)cc1C	none
CCN(CC)S(=O)(=O)c1ccc(/C=C/C(=O)Nc2ccc(F)cc2F)cc1	none
O=C(C1CCCN1S(=O)(=O)c1ccc(Cl)cc1)N1CCOCC1 (stereo unspecified)	none
CC(Sc1nc2ccccc2o1)C(=O)O (stereo unspecified)	none
Cc1ccc(OCCNC(=O)/C=C/c2ccccc2)cc1C	none
COc1ccc(OC)c(/C=c2\sc3nc(-c4cccs4)nn3c2=O)c1	NPY-Y1 antag 20.4 | NPY1 antag conf inactive | NPY-Y2 antag ct inactive
Nc1cccc(S(=O)(=O)Nc2ccccc2)c1	none (no result: NPY Y2 blocker)
COc1ccc(-c2ccc(-c3noc(-c4ccco4)n3)c(OC)n2)cc1	NPY-Y1 antag 78.0 | NPY1 antag conf inactive | NPY-Y2 antag ct inactive
COc1ccc(CN2CCN(c3ccccn3)CC2)c(OC)c1	none
COc1ccccc1C(=O)Nc1ccc(C(=O)O)cc1	none
